Measured values reported in ChEMBL document CHEMBL3272299, “Antineoplastic agents. 1. N-Protected vinyl, 1,2-dihaloethyl, and cyanomethyl esters of phenylalanine” (J Med Chem, 1977).
Blank lines part the entries; values can stand above or below the compound they belong to. The source made the active and inactive calls. The rule behind the calls is not given here.

Tests used:
[1] = test system: W256; assay: Antitumor activity against rat Walker 256 cells allografted in Sprague-Dawley rat assessed as host survival days at 2.5 mg/kg, ip qd; assay type: functional; conditions: route intraperitoneal
Outline: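 Walker 256 ascites cells were implanted ip into male Sprague-Dawley rats (75 ± 10 g). Compound in 0.05% Tween-water was given ip at 2.5 mg/kg/day, and the day of death was recorded. T/C was calculated from the mean survival time per group according to the NIH protocol. Melphalan served as the internal standard.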

[2] = Acute toxicity in CF1 mouse; assay type: organism-based; conditions: in vivo
[3] = test system: Ehrlich; assay: Antitumor activity against mouse EAC allografted in CF1 mouse assessed as tumor volume at 33 mg/kg/day measured on day 7; assay type: functional
[4] = test system: Ehrlich; assay: Antitumor activity against mouse EAC allografted in CF1 mouse assessed as inhibition of tumor growth at 33 mg/kg/day measured on day 7; assay type: functional; conditions: 168 h
[5] = test system: P388; assay: Antitumor activity against mouse P388 cells allografted in DBA/2 mouse assessed as host survival at 20 mg/kg, ip qd; assay type: functional; conditions: route intraperitoneal
Outline: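 P388 leukaemia cells were implanted on day 0 in male DBA/2 mice (20 g). Compound was dosed ip at 20 mg/kg/day. T/C survival values were calculated according to the NIH protocol. 5-Fluorouracil served as the internal standard.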

[6] = test system: P388; assay: Antitumor activity against mouse P388 cells allografted in DBA/2 mouse assessed as tumor growth inhibition at 20 mg/kg, ip qd relative to control; assay type: functional; conditions: route intraperitoneal
[7] = test system: Ehrlich; assay: Antitumor activity against mouse EAC allografted in CF1 mouse assessed as host survival at 33 mg/kg/day measured on day 7; assay type: functional, organism-based
[8] = test system: W256; assay: Antitumor activity against rat Walker 256 cells allografted in Sprague-Dawley rat assessed as tumor growth inhibition at 2.5 mg/kg, ip qd relative to control; assay type: functional; conditions: route intraperitoneal
[9] = Chemical stability of the compound assessed as optical rotation; assay type: physicochemical
[10] = Chemical stability of the compound by TLC analysis; assay type: physicochemical

SMILES: O=C(N[C@H](Cc1ccccc1)C(=O)OC(Br)CBr)OCc1ccccc1 (stereo not given in full)
Survival [1]: 8.7 days | LD50 [2]: 310 µmol/kg | Activity [3]: 0 mL | inhibition in vivo at 33 mg/kg/day [4]: 100% | Survival [5]: 7.5 days | T/C [6]: 92 | Survival [7]: Active | T/C [8]: 117

SMILES: O=C(/C=C/c1ccccc1)N[C@@H](Cc1ccccc1)C(=O)O
LD50 [2]: 740 µmol/kg | Activity [3]: 2.1 mL | inhibition in vivo at 33 mg/kg/day [4]: 58% | Survival [7]: Active

SMILES: CCOC(=O)[C@H](Cc1ccccc1)NC(=O)OCc1ccccc1
LD50 [2]: 1530 µmol/kg | Activity [3]: 1.5 mL | inhibition in vivo at 33 mg/kg/day [4]: 57% | Survival [7]: Active

SMILES: C=CCOC(=O)[C@H](Cc1ccccc1)NC(=O)OCc1ccccc1
Activity [3]: 2.6 mL | inhibition in vivo at 33 mg/kg/day [4]: 24% | Stability [9]: Stable | Stability [10]: Stable | Survival [7]: Active

Stability [9]: Stable | Stability [10]: Stable
SMILES: C=COC(=O)[C@H](Cc1ccccc1)NS(=O)(=O)c1ccc(C)cc1
Activity [3]: 3.8 mL | inhibition in vivo at 33 mg/kg/day [4]: 56.8%

SMILES: C=COC(=O)C(Cc1ccccc1)NC(=O)OCc1ccccc1 (racemic)
LD50 [2]: 1540 µmol/kg | Activity [3]: 1.3 mL | inhibition in vivo at 33 mg/kg/day [4]: 58% | Stability [9]: Stable | Stability [10]: Stable | Survival [7]: Active

SMILES: C#CCOC(=O)[C@H](Cc1ccccc1)NC(=O)OCc1ccccc1
Activity [3]: 3.3 mL | inhibition in vivo at 33 mg/kg/day [4]: 54%

Stability [9]: Stable | Stability [10]: Stable
SMILES: C=COC[C@H](Cc1ccccc1)NC(=O)OCc1ccccc1
Activity [3]: 1.4 mL | inhibition in vivo at 33 mg/kg/day [4]: 47%

SMILES: CC(=O)N[C@@H](Cc1ccccc1)C(=O)OCC#N
Activity [3]: 3.9 mL | inhibition in vivo at 33 mg/kg/day [4]: 16% | Stability [9]: Stable | Stability [10]: Stable | Survival [7]: Active

SMILES: O=C(O)CCCc1ccc(N(CCCl)CCCl)cc1 [CHLORAMBUCIL]
LD50 [2]: 61 µmol/kg

SMILES: Cc1ccc(S(=O)(=O)N[C@@H](Cc2ccccc2)C(=O)OCC#N)cc1
Survival [1]: 8.5 days | LD50 [2]: 730 µmol/kg | Activity [3]: 0.4 mL | inhibition in vivo at 33 mg/kg/day [4]: 97% | Stability [9]: Stable | Stability [10]: Stable | Survival [5]: 9.1 days | T/C [6]: 112 | T/C [8]: 113

SMILES: O=C(N[C@H](Cc1ccccc1)C(=O)O)OCc1ccccc1
Activity [3]: 4.3 mL | inhibition in vivo at 33 mg/kg/day [4]: 0% | Survival [7]: Active

SMILES: Sc1ncnc2nc[nH]c12 [MERCAPTOPURINE ANHYDROUS]
Activity [3]: 0.7 mL | inhibition in vivo at 33 mg/kg/day [4]: 99.6% | Survival [5]: 12 days | T/C [6]: 148 | Survival [7]: Active

SMILES: O=C(N[C@@H](Cc1ccccc1)C(=O)OC(Cl)CCl)OCc1ccccc1 (stereo not given in full)
LD50 [2]: 1260 µmol/kg | Activity [3]: 0.8 mL | inhibition in vivo at 33 mg/kg/day [4]: 93% | Survival [7]: Active

SMILES: Cc1ccc(S(=O)(=O)N[C@@H](Cc2ccccc2)C(=O)C(=O)CCl)cc1
LD50 [2]: 210 µmol/kg | Activity [3]: 0.01 mL | inhibition in vivo at 33 mg/kg/day [4]: 100%

SMILES: O=C(N[C@H](CO)Cc1ccccc1)OCc1ccccc1
Activity [3]: 1.3 mL | inhibition in vivo at 33 mg/kg/day [4]: 55% | Survival [7]: Active

SMILES: N#CCOC(=O)[C@H](Cc1ccccc1)NC(=O)/C=C/c1ccccc1
Activity [3]: 2.8 mL | inhibition in vivo at 33 mg/kg/day [4]: 27% | Stability [9]: Stable | Stability [10]: Stable | Survival [7]: Active

SMILES: N#CCOC(=O)[C@H](Cc1ccccc1)NC(=O)OCc1ccccc1
Survival [1]: 8.5 days | LD50 [2]: 440 µmol/kg | Activity [3]: 0.2 mL | inhibition in vivo at 33 mg/kg/day [4]: 99.9% | Stability [9]: Stable | Stability [10]: Stable | Survival [5]: 6.6 days | T/C [6]: 82 | Survival [7]: Active | T/C [8]: 113

SMILES: O=C(N[C@@H](Cc1ccccc1)C(=O)O)OCc1ccccc1
LD50 [2]: 840 µmol/kg | Activity [3]: 0.6 mL | inhibition in vivo at 33 mg/kg/day [4]: 75% | Survival [7]: Active

SMILES: C#CCN[C@@H](Cc1ccccc1)C(=O)OCC
Activity [3]: 3.7 mL | inhibition in vivo at 33 mg/kg/day [4]: 16% | Survival [7]: Active

SMILES: O=Cc1ccccc1 [BENZALDEHYDE]
Activity [3]: 0.8 mL | inhibition in vivo at 33 mg/kg/day [4]: 69% | Survival [7]: Active

Stability [9]: Stable | Stability [10]: Stable
SMILES: C=COC(=O)[C@@H](N)Cc1ccccc1.Cl
Activity [3]: 2.2 mL | inhibition in vivo at 33 mg/kg/day [4]: 41%

SMILES: O=C(N[C@@H](Cc1ccccc1)C(=O)N[C@@H](Cc1ccccc1)C(=O)OC(Br)CBr)OCc1ccccc1 (stereo not given in full)
LD50 [2]: 780 µmol/kg | Activity [3]: 0.2 mL | inhibition in vivo at 33 mg/kg/day [4]: 92% | Survival [7]: Active

SMILES: O=C(N[C@@H](Cc1ccccc1)C(=O)O)c1ccccc1
Activity [3]: 1.3 mL | inhibition in vivo at 33 mg/kg/day [4]: 73% | Survival [7]: Active

SMILES: Cc1ccc(S(=O)(=O)N[C@@H](Cc2ccccc2)C(=O)O)cc1
Activity [3]: 0.5 mL | inhibition in vivo at 33 mg/kg/day [4]: 84% | Survival [7]: Active

SMILES: C=COC(=O)[C@H](Cc1ccccc1)NC(=O)OCc1ccccc1
Survival [1]: 18.1 days | LD50 [2]: > 6150 µmol/kg | Activity [3]: 0.1 mL | inhibition in vivo at 33 mg/kg/day [4]: 99.9% | Stability [9]: Stable | Stability [10]: Stable | Survival [5]: 8.1 days | T/C [6]: 100 | Survival [7]: Active | T/C [8]: 226

SMILES: C=COC(=O)[C@H](Cc1ccccc1)NC(=O)c1ccccc1
Activity [3]: 2.1 mL | inhibition in vivo at 33 mg/kg/day [4]: 56.8% | Stability [9]: Stable | Stability [10]: Stable | Survival [7]: Active

SMILES: O=C(N[C@@H](Cc1ccccc1)C(=O)OC(Br)CBr)OCc1ccccc1 (stereo not given in full)
Survival [1]: 23 days | LD50 [2]: 150 µmol/kg | Activity [3]: 0 mL | inhibition in vivo at 33 mg/kg/day [4]: 100% | Survival [5]: 6.7 days | T/C [6]: 83 | Survival [7]: Active | T/C [8]: 305

SMILES: C=COC(=O)[C@@H](Cc1ccccc1)NC(=O)OCc1ccccc1
LD50 [2]: 1540 µmol/kg | Activity [3]: 3.6 mL | inhibition in vivo at 33 mg/kg/day [4]: 36% | Stability [9]: Stable | Stability [10]: Stable | Survival [7]: Active

SMILES: O=C(NC(Cc1ccccc1)C(=O)O)OCc1ccccc1 (racemic)
Activity [3]: 2.6 mL | inhibition in vivo at 33 mg/kg/day [4]: 52%

SMILES: N[C@H](CO)Cc1ccccc1 [L-PHENYLALANINOL]
LD50 [2]: 500 µmol/kg | Activity [3]: 0.6 mL | inhibition in vivo at 33 mg/kg/day [4]: 92%

Stability [9]: Stable | Stability [10]: Stable
SMILES: C=COC(=O)[C@H](Cc1ccccc1)NC(=O)[C@H](Cc1ccccc1)NC(=O)OCc1ccccc1
Activity [3]: 2.1 mL | inhibition in vivo at 33 mg/kg/day [4]: 43%

SMILES: N#CCOC(=O)[C@H](Cc1ccccc1)NC(=O)c1ccccc1
LD50 [2]: 360 µmol/kg | Activity [3]: 1.8 mL | inhibition in vivo at 33 mg/kg/day [4]: 47% | Stability [9]: Stable | Stability [10]: Stable

Stability [9]: Stable | Stability [10]: Stable
SMILES: Cl.N#CCOC(=O)[C@@H](N)Cc1ccccc1
Activity [3]: 2.5 mL | inhibition in vivo at 33 mg/kg/day [4]: 9%

SMILES: N#CCOC(=O)[C@H](Cc1ccccc1)NC(=O)[C@H](Cc1ccccc1)NC(=O)OCc1ccccc1
Activity [3]: 1.5 mL | inhibition in vivo at 33 mg/kg/day [4]: 52% | Stability [9]: Stable | Stability [10]: Stable | Survival [7]: Active

SMILES: C=CCOC(=O)C(Cc1ccccc1)NC(=O)OCc1ccccc1 (racemic)
Activity [3]: 0.6 mL | inhibition in vivo at 33 mg/kg/day [4]: 71% | Stability [9]: Stable | Stability [10]: Stable | Survival [7]: Active

SMILES: N#CCOC(=O)C(Cc1ccccc1)NC(=O)OCc1ccccc1 (racemic)
LD50 [2]: 760 µmol/kg | Activity [3]: 0.4 mL | inhibition in vivo at 33 mg/kg/day [4]: 86% | Stability [9]: Stable | Stability [10]: Stable | Survival [7]: Active

SMILES: N#CCOC(=O)[C@@H](Cc1ccccc1)NC(=O)OCc1ccccc1
LD50 [2]: 80 µmol/kg | Activity [3]: 1 mL | inhibition in vivo at 33 mg/kg/day [4]: 72% | Stability [9]: Stable | Stability [10]: Stable

SMILES: CCOC(=O)[C@H](Cc1ccccc1)NC(=O)/C=C/c1ccccc1
Activity [3]: 5 mL | inhibition in vivo at 33 mg/kg/day [4]: 0% | Survival [7]: Active

SMILES: N[C@@H](Cc1ccc(N(CCCl)CCCl)cc1)C(=O)O [MELPHALAN]
Survival [1]: 23 days | Activity [3]: 0.1 mL | inhibition in vivo at 33 mg/kg/day [4]: 99% | Survival [7]: Active | T/C [8]: 305
